Results on 19 molecules are retold here after ChEMBL document CHEMBL1153946, “Oxadiazole-diarylpyrazole 4-carboxamides as cannabinoid CB1 receptor ligands” (Bioorg Med Chem Lett, 2009).

One assay deals with Cannabinoid receptor 1 (Rattus norvegicus, UniProt P20272). Description: Displacement of [3H]CP-55940 from cannabinoid CB1 receptor in Sprague-Dawley rat cerebellar membrane by liquid scintillation spectrometry. Set-up: species or system Cerebellum. Put shortly: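 Membranes from cerebella of male Sprague-Dawley rats (200–300 g), homogenized in TME (50 mM Tris-HCl, 1 mM EDTA, 3 mM MgCl₂, pH 7.4), spun 48,000g 30 min at 4 °C, resuspended, stored at −70 °C. Incubated 1 h at 30 °C with radioligand in TME plus 0.5% fatty-acid-free BSA. Filtered on PEI-soaked GF/B and washed; IC50 by nonlinear regression.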
Chain of Cannabinoid receptor 1 (P20272 whole entry): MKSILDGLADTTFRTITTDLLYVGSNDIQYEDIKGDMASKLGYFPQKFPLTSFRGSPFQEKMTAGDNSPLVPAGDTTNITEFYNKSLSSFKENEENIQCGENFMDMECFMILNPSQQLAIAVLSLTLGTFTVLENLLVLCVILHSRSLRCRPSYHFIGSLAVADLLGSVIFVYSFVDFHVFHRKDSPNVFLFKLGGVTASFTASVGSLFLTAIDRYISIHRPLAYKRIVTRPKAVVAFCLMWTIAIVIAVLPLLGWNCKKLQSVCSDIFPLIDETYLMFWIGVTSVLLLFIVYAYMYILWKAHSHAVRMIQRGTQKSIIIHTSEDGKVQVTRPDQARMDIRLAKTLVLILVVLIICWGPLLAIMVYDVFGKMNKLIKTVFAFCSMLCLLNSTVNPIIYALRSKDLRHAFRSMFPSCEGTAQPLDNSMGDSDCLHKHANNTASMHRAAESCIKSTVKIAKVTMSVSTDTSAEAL
(In general: In a radioligand displacement assay an active substance lowers the binding of a labelled ligand.)

The target of another assay is Cannabinoid receptor 2 (Homo sapiens, UniProt P34972). The assay can be described thus: Displacement of [3H]WIN-55212-2 from human recombinant cannabinoid CB2 receptor expressed in CHOK1 cells by liquid scintillation spectrometry. It counts as cell-based, CHO-K1. Put shortly:
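CHO K-1 cells transfected with human CB2; membranes prepared as for brain tissue. Competition with 3 nM [3H]WIN55,212-2 in TME buffer (pH 7.4) with 0.5% fatty-acid-free BSA, 1 h at 30 °C. Filtered on 0.1% PEI-soaked GF/B, washed five times with ice-cold buffer plus 0.1% BSA, and counted by scintillation. IC50 by nonlinear regression.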

A further assay has as its system CHO-K1. The assay can be described thus: Selectivity ratio of IC50 for human recombinant cannabinoid CB2 receptor expressed in CHOK1 cells to IC50 for cannabinoid CB1 receptor in Sprague-Dawley rat cerebellar membrane.

Each structure is given as a SMILES string. Where only a bound is given, the exact number is not on record here.

Chain of Cannabinoid receptor 2 (P34972 whole entry): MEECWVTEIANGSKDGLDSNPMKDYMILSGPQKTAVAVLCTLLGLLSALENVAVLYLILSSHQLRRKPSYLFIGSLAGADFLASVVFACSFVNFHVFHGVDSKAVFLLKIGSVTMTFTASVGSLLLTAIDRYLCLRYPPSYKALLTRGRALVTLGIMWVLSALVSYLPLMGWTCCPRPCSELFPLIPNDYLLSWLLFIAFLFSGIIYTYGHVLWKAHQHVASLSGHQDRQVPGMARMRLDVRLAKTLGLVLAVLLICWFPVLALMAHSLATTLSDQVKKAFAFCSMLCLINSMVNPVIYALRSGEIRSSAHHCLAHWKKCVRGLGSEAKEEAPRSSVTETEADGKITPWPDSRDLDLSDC

What is called IC50 is the midpoint of a concentration-inhibition curve. In the case of `CC(C)(C)c1nnc(-c2nn(-c3ccc(Cl)cc3Cl)c(-c3ccc(Cl)cc3)c2C(=O)Nc2ccccn2)o1`, the results for the IC50 at Cannabinoid receptor 1 and on Cannabinoid receptor 2 were 1.47 nM and 636 nM, respectively. Also, the Ratio IC50 in the assay with CHO-K1 was 433.

`CC(C)(C)c1nnc(-c2nn(-c3ccc(Cl)cc3Cl)c(-c3ccc(Cl)cc3)c2C(=O)Nc2ccccc2)o1`: the figures for the IC50 on Cannabinoid receptor 1 and on Cannabinoid receptor 2 were 1.66 nM and 738 nM, respectively. The Ratio IC50 with CHO-K1 worked out at 445.

With `CCCCNC(=O)c1c(-c2nnc(C(C)(C)C)o2)nn(-c2ccc(Cl)cc2Cl)c1-c1ccc(Cl)cc1`, the IC50 on Cannabinoid receptor 1 was 17.8 nM.

Turning to `O=C(Nc1ccccc1)c1c(-c2nnc(C3(c4ccc(Cl)cc4)CC3)o2)nn(-c2ccc(Cl)cc2Cl)c1-c1ccc(Br)cc1`, the IC50 at Cannabinoid receptor 1 is 1.96 nM; at Cannabinoid receptor 2, over 10000 nM. Moreover, the Ratio IC50 in the assay on CHO-K1 is over 5100.

Molecule `CCN(C)C(=O)c1c(-c2nnc(C(C)(C)C)o2)nn(-c2ccc(Cl)cc2Cl)c1-c1ccc(Cl)cc1` gave an IC50 on Cannabinoid receptor 1 of 11.5 nM.

As for `CCN(CC)C(=O)c1c(-c2nnc(C(C)(C)C)o2)nn(-c2ccc(Cl)cc2Cl)c1-c1ccc(Cl)cc1`, on Cannabinoid receptor 1, the IC50 was determined as 62.1 nM.

Take `CC(C)(C)c1nnc(-c2nn(-c3ccc(Cl)cc3Cl)c(-c3ccc(Br)cc3)c2C(=O)Nc2ccccn2)o1`: the IC50 at Cannabinoid receptor 1 turned out to be 1.46 nM; at Cannabinoid receptor 2 it was 374 nM. The Ratio IC50 with CHO-K1 amounted to 256.

Turning to `CCCNC(=O)c1c(-c2nnc(C(C)(C)C)o2)nn(-c2ccc(Cl)cc2Cl)c1-c1ccc(Cl)cc1`, the IC50 at Cannabinoid receptor 1 turned out to be 5.72 nM.

For `CNC(=O)c1c(-c2nnc(C(C)(C)C)o2)nn(-c2ccc(Cl)cc2Cl)c1-c1ccc(Cl)cc1`, the IC50 at Cannabinoid receptor 1 is 18.3 nM.

With `CC(C)(C)c1nnc(-c2nn(-c3ccc(Cl)cc3Cl)c(-c3ccc(Br)cc3)c2C(=O)Nc2ccccc2)o1`, the IC50 at Cannabinoid receptor 1 is 1.35 nM; at Cannabinoid receptor 2, 386 nM. The Ratio IC50 in the assay with CHO-K1 turned out to be 286.

For `CC(C)NC(=O)c1c(-c2nnc(C(C)(C)C)o2)nn(-c2ccc(Cl)cc2Cl)c1-c1ccc(Cl)cc1`, the IC50 on Cannabinoid receptor 1 was 9.31 nM.

On to `CC(C)(C)c1nnc(-c2nn(-c3ccc(Cl)cc3Cl)c(-c3ccc(Cl)cc3)c2C(N)=O)o1`, for which, on Cannabinoid receptor 1, the IC50 came to 23.8 nM.

As to `CC(=O)CNC(=O)c1c(-c2nnc(C(C)(C)C)o2)nn(-c2ccc(Cl)cc2Cl)c1-c1ccc(Cl)cc1`, the IC50 on Cannabinoid receptor 1 amounted to 3.51 nM.

For the molecule `CC(C)(C)c1nnc(-c2nn(-c3ccc(Cl)cc3Cl)c(-c3ccc(Cl)cc3)c2C(=O)NN2CCCCC2)o1`, the 50% inhibitory concentration (IC50) at Cannabinoid receptor 1 was found to be 17.2 nM.

In turn, `CN(C)C(=O)c1c(-c2nnc(C(C)(C)C)o2)nn(-c2ccc(Cl)cc2Cl)c1-c1ccc(Cl)cc1` registered an IC50 at Cannabinoid receptor 1 of 13.4 nM.

With `CC(C)(C)c1nnc(-c2nn(-c3ccc(Cl)cc3Cl)c(-c3ccc(Cl)cc3)c2C(=O)N2CCCC2)o1`, the IC50 on Cannabinoid receptor 1 was 93.4 nM.

`CCNC(=O)c1c(-c2nnc(C(C)(C)C)o2)nn(-c2ccc(Cl)cc2Cl)c1-c1ccc(Cl)cc1` returned an IC50 on Cannabinoid receptor 1 of 12.7 nM.

On to `CC(C)(C)c1nnc(-c2nn(-c3ccc(Cl)cc3Cl)c(-c3ccc(Cl)cc3)c2C(=O)NC2CCCC2)o1`, for which the IC50 at Cannabinoid receptor 1 was 7.25 nM.

In turn, `CC(C)(C)c1nnc(-c2nn(-c3ccc(Cl)cc3Cl)c(-c3ccc(Cl)cc3)c2C(=O)NC2CC2)o1` yielded an IC50 at Cannabinoid receptor 1 of 3.27 nM.
